Sampled rows, rich in hits. Any-hit rate of the full collection: about 1.8%.
MC4R antag cAMP = human MC4R antagonism in cAMP assay; P32245; MC4R-expressing cells, MTII-stimulated cAMP, LANCE TR-FRET; inhibition, % at 6.5 µM; actives 0.48% (n = 360,000); AID 540295;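 active = inhibition above its plate's cutoff, the mean of tested wells on that plate plus 3 SD, cut at about 29% in these data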;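 note: 0% = Melanotan II alone and 100% = Melanotan II plus saturating MCL0020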
Target sequence (P32245 whole entry, looked up): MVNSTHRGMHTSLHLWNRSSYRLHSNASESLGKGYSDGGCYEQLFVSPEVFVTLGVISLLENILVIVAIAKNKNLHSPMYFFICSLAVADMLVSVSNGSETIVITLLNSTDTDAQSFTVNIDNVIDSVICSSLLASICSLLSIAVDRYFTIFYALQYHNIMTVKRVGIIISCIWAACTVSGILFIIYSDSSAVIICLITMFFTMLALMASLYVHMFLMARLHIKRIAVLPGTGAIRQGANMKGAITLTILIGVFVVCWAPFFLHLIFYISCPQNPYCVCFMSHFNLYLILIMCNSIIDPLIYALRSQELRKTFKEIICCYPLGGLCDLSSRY
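Material – human MC4R-expressing U2OS cells · Repeats – no replicates · Detection – TR-FRET with Eu-cAMP and labeled anti-cAMP, 671 nm · Times – compound 30 min, challenge 1 h, detection 1 h · Compound – single nominal compound dose of 6.5 µM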
MC4R barr agon = activates human MC4R beta-arrestin recruitment; U2OS MC4R beta-arrestin complementation, luminescence; percent of melanotan II response, DMSO zero; activation, % at 8.9 µM; P32245; actives 0.98% (n = 360,000);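 active = activation above a per-plate cutoff, the mean activation of sample wells on that plate plus 3 SD, cut at about 8% in these data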
AI-2 QS mod = modulators of Vibrio harveyi AI-2 quorum sensing system. Vibrio harveyi JMH597 AI-2 luminescence/OD600 ratio, 9 h; active compounds read low; strain lacks LuxN and CqsS sensors; 0 = neutral-control median. activity change, % at 7.5 µM. actives 0.4% (n = 300,000). AID 2094; in the data active = activity change below about -75%, passing the limit was not always enough; inconclusive = no clear call, values can overlap the other calls;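 note: luminescence divided by OD600 gain over 9 h not by final OD600 alone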
NTR1 agonist = activates human neurotensin receptor 1; AID 493036; NTR1-U2OS beta-arrestin-GFP spot imaging, agonist mode; activation, % at 20 µM; P30989; actives 0.17% (n = 330,000);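 active = activation at or above 40% of the spot to cytoplasm intensity ratio, with at least 20 cells analyzed; inconclusive = wells under 20 cells, flagged as cytotoxic or low count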;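 note: 0% = DMSO without peptide and 100% = 100 nM NTR1 peptide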
Target sequence (P30989 whole entry, looked up): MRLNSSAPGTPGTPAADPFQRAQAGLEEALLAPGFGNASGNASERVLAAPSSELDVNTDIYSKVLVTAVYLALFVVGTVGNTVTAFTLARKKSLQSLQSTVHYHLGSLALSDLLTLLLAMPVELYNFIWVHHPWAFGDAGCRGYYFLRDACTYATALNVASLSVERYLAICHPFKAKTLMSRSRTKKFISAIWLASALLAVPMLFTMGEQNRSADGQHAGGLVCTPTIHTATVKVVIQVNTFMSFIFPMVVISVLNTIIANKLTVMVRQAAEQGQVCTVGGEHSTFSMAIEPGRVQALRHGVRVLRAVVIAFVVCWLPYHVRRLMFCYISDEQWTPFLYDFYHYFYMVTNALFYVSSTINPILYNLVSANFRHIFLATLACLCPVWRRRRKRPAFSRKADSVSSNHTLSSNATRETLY
JMH597 growth = retest Vibrio harveyi JMH597 growth inhibition. growth inhibition, % at 7.5 µM. OD600 absorbance, 9 h; lacks LuxN and CqsS sensors. shares compounds with AI-2 QS mod. AID 2726. actives 1% (n = 750);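 active = every replicate shows growth inhibition above 50%; inconclusive = at least half, but not all, replicates pass that cutoff; inactive = fewer than half of replicates pass it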
BB721 lum counter = retest counter-screen: luminescence loss in constitutive-on quorum sensing strain BB721; shares compounds with AI-2 QS mod; Vibrio harveyi BB721 luminescence, 9 h; inhibition, % at 7.5 µM; actives 95% (n = 750); AID 2727;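 active = inhibition above about 80% in every replicate, not just on average, limit read from the data; inconclusive = at least half of replicates past the limit, but not all; inactive = fewer than half of replicates past the limit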
BB721 growth = retest: inhibitors of Vibrio harveyi BB721 growth | OD600 absorbance, 9 h | actives 3% (n = 750) | shares compounds with AI-2 QS mod | growth inhibition, % at 7.5 µM;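 active = every replicate shows growth inhibition above 50%; inconclusive = at least half but not all replicates above 50% inhibition; inactive = under half of replicates above 50% inhibition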
JMH597 AI-2 mod = Vibrio harveyi AI-2 signaling luminescence modulation – JMH597 strain, confirmation; Vibrio harveyi JMH597 AI-2 quorum sensing luminescence, 9 h; luxN and CqsS knockout, AI-2 only; AID 2736; actives 97% (n = 750); inhibition, % at 7.5 µM; shares compounds with AI-2 QS mod;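 active = every replicate shows more than 75% inhibition of signal versus neutral control wells; inconclusive = half to three quarters of replicates exceed 75% inhibition; inactive = fewer than half of replicates exceed 75% inhibition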
* hit, by the source's call; ? = inconclusive; / = no result shown.

SMILES	MC4R antag cAMP	MC4R barr agon	AI-2 QS mod	NTR1 agonist	JMH597 growth	BB721 lum counter	BB721 growth	JMH597 AI-2 mod
O=C(/C=C/c1cccs1)NCc1cccs1	-1.5	-0.5	-83.2*	1.5	9.2	91.8*	5.6	91.7*
CC(=O)c1nn(-c2ccccc2)cc1C(=O)c1ccc(Br)cc1	0.0	7.0	17.1	-1.0	/	/	/	/
COc1cc(C(=S)N2CCN(c3cccc(Cl)c3)CC2)ccc1O	-10.9	5.5	21.9	1.2	/	/	/	/
CCOc1ccc(Br)cc1S(=O)(=O)Nc1ccc(N2CCOCC2)cc1	-0.6	-1.3	34.9	0.5	/	/	/	/
COc1ccc(C(=O)CSc2nc3ccccc3n2CC(=O)c2ccccc2)cc1	10.2	-2.5	30.7	1.8	/	/	/	/
O=S(=O)(c1ccccc1)c1ccc(NCc2ccco2)cc1	20.6	1.7	-93.8*	2.1	6.8	51.9	-38.0	97.6*
CCOc1ccc(NC(=O)CN2C(=O)NC(CCSC)C2=O)cc1 (stereo not given)	21.2	2.5	-78.7*	-2.0	7.6	90.8*	6.9	93.8*
CS(=O)(=O)c1ccc(-c2sc3ccccc3c2C#CCCO)cc1	25.6	-0.6	/	10.5	/	/	/	/
CCn1c(/C=C/c2ccccc2F)nc2ccccc2c1=O	-1.1	1.8	-3.0	0.7	/	/	/	/
O=C(NCc1n[nH]c(=S)n1-c1ccc(Cl)c(Cl)c1)c1ccco1	4.0	-2.7	16.7	0.0	/	/	/	/
O=C(O)/C=C/C(=O)Nc1ccc(Oc2ccccc2)cc1	7.0	-1.4	47.1	0.7	/	/	/	/
C=CC[C@H](CC(=O)NCCO)C(=O)NCCOC(=O)[C@@H](CC=C)CC(=O)OC(C)(C)C	2.1	-0.1	/	-0.2	/	/	/	/
COC(=O)c1ccc(NC(=O)c2nc(S(=O)(=O)Cc3cccc(C)c3)ncc2Cl)cc1	13.6	-6.4	21.0	-1.6	/	/	/	/
CC1(C(=O)N2CCCCC2)CCN1C(=O)C1(c2ccccc2)CC1 (stereo not given)	-3.9	-2.8	/	/	/	/	/	/
CSCCC1NC(=O)N(CC(=O)Nc2ccc(-c3ccccc3)cc2)C1=O (stereo not given)	-4.2	-0.8	-82.7*	0.0	-21.7	85.1*	-5.3	90.8*
O/N=C/Cc1[nH]c2ccccc2c1-c1ccccc1	1.3	-2.2	-96.3*	0.3	28.9	95.3*	-96.6	99.0*
Cc1ccccc1-n1c(-c2ccoc2C)n[nH]c1=S	8.1	-2.5	26.1	-0.6	/	/	/	/
O=C(O)CC(Cc1ccc(Br)cc1)C(=O)Nc1ccccc1 (stereo not given)	6.9	-1.1	20.9	-1.1	/	/	/	/
CCCC1(c2ccccc2)NC(=O)N(CC(=O)NCc2ccc(OC)cc2)C1=O (stereo not given)	7.3	2.5	-85.6*	0.5	-18.0	86.1*	-4.4	91.1*
Cc1ccc(CCC(=O)Nc2ccc(Cl)cc2)o1	14.1	-0.2	-86.6*	-1.8	23.5	91.3*	8.7	93.5*
O=C(CCc1ccc(S(=O)(=O)N2CCOCC2)cc1)OCC(=O)c1ccccc1	3.8	0.6	/	-0.9	/	/	/	/
Cc1cc(C(O)c2ncc(-c3ccccc3F)[nH]2)ccc1F (stereo not given)	0.0	0.1	/	/	/	/	/	/
CC(COc1ccc(C(C)C)cc1)NC(=O)c1ccc(Br)o1 (stereo not given)	6.9	-0.3	-82.5*	4.2	-15.9	88.2*	2.7	92.8*
CN(C)S(=O)(=O)c1ccc(NC(=O)COC(=O)c2ccccn2)cc1	2.9	0.2	-86.9*	0.2	-10.1	96.5*	5.1	97.4*
c1ccc(-c2nc3cccnc3nc2-c2ccccc2)cc1	-2.5	-2.5	-1.4	-1.0	/	/	/	/
SMILES	MC4R antag cAMP	MC4R barr agon	AI-2 QS mod	NTR1 agonist	JMH597 growth	BB721 lum counter	BB721 growth	JMH597 AI-2 mod
CCC1(c2ccccc2)NC(=O)N(CC(=O)NC2CCCCCC2)C1=O (stereo not given)	-1.2	-2.1	/	3.4	/	/	/	/
Cc1ccc(O)c(/C=N/NC(=O)Cc2ccc(Cl)cc2)c1	27.6	3.4	-93.3*	-0.8	31.0	98.6*	32.8	98.9*
OC(c1ccccc1)c1ncc(-c2ccc(C(F)(F)F)cc2)[nH]1 (stereo not given)	-0.5	-1.3	/	/	/	/	/	/
Cc1cc(C)cc(OCc2nc(-c3cccnc3)no2)c1	2.4	-2.8	-95.2*	-0.2	8.6	98.7*	-1.9	98.9*
CN(C)S(=O)(=O)c1ccc(C(=O)OCn2nnc3ccccc3c2=O)cc1	12.8	1.2	-89.2*	1.0	28.0	95.7*	37.1	97.0*
CCOC(=O)CNC(=O)CSc1nnc(C)c(=O)[nH]1	9.6	-0.6	7.6	-0.8	/	/	/	/
COc1ccc(/C=N/Nc2ccc(C(=O)O)cc2)c(OC)c1OC	-12.5	-0.4	-91.6*	-0.2	0.2	94.6*	-6.7	96.0*
Nc1c(C(=O)O)sc2nc3c(cc12)CCCC3	-6.4	-1.6	35.5	-0.9	/	/	/	/
COC(=O)c1sc2ccccc2c1N	7.4	-1.0	5.0	13.0	/	/	/	/
O=C(Nc1ccc(Cc2ccncc2)cc1)c1ccc(Br)o1	4.5	0.2	-81.4*	-0.6	-12.8	88.4*	-46.7	93.8*
N#Cc1ccc(OCC(=O)N(C2CCCCC2)C2CCS(=O)(=O)C2)cc1 (stereo not given)	6.4	0.4	/	1.9	/	/	/	/
c1ccc(Cc2ccc(OCCn3cncn3)cc2)cc1	9.6	-2.3	?	-1.1	6.8	88.6*	9.8	93.2*
CN(C)S(=O)(=O)c1ccc(NC(=O)C2COc3ccccc3O2)cc1 (stereo not given)	1.4	-1.7	-89.1*	3.3	11.7	96.3*	-2.9	98.2*
COc1ccc(C2=NN(C(=O)c3cccs3)C(c3ccccc3OC)C2)cc1OC (stereo not given)	-6.0	-0.1	22.4	5.9	/	/	/	/
O=C(N[C@@H](Cc1ccccc1)C(=O)N1CCN(S(=O)(=O)c2ccc(F)cc2)CC1)c1ccco1	10.2	0.7	/	1.2	/	/	/	/
COc1ccc(CNC(=S)Nc2ccc(F)c(Cl)c2)cc1	16.8	0.2	-84.1*	3.2	8.0	92.3*	21.0	92.0*
CCCC1(c2ccccc2)NC(=O)N(CC(=O)NCc2ccc(C)cc2)C1=O (stereo not given)	-3.0	-0.1	-90.7*	-1.7	-5.7	88.7*	-12.9	93.9*
COc1ccc(CNC(=O)Nc2ccc(OC)cc2)cc1	-3.3	-1.7	-5.2	-0.2	/	/	/	/
CCCc1cc(C(=O)Nc2ccc(F)c(Cl)c2)no1	-11.0	1.0	-82.0*	-0.8	37.6	96.4*	-77.7	96.9*
CC(C)C(CCNC(=O)CC(Cc1ccccc1)c1ccco1)c1ccco1 (stereo not given)	0.4	0.2	20.9	1.6	/	/	/	/
CC(Sc1nnc(C2CC2)n1C1CC1)C(=O)NC1(C#N)CCCCC1 (stereo not given)	0.4	1.2	/	2.7	/	/	/	/
